STAT3 blocker: IL-6 driven STAT3 reporter inhibitors, primary screen, U3A cells, luciferase, luminescence, MLSCN library; IL-6 STAT3-luciferase reporter; host cell line lacks STAT1; AID 862, 2007; inhibition, % at 5.5 µM; 190,000 tested, 0.89% active;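 active = inhibition above the mean inhibition across all screened compounds plus 3 SD, cut at about 44% in these data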;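 also: 0% = DMSO only wells and 100% = 100 µM nifuroxazide control wells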
STAT1 act: STAT1 signaling activators, primary screen, cell-based, HTS, luciferase reporter; activation (% of control), % at 5.5 µM; 200,000 tested, 2.6% active; NIH 3T3 STAT1-luciferase reporter, IFN-gamma, luminescence; 100% = IFN-gamma alone, no compound; AID 932, 2007;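 active = activation above the screen-wide mean activation plus 3 SD, cut at about 130% in these data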;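 also: raw ratio to IFN-gamma control signal so 100% means no change and 0% no light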
APP 5'UTR act: activators of APP 5'UTR luciferase reporter, primary screen, SH-SY5Y cells; activation, % at 2 µM; 190,000 tested, 1% active; SH-SY5Y APP 5'UTR luciferase reporter, luminescence; zero percent = DMSO vehicle wells;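 active = activation above a set limit, based on mean plus 3 SD of controls, cut at about 140% in these data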
STAT1 blocker: STAT1 signaling inhibitors, primary screen, cell-based, HTS, luciferase reporter | NIH 3T3 STAT1-luciferase reporter, IFN-gamma, luminescence | inhibition, % at 5.5 µM | 200,000 tested, 0.35% active | AID 920, 2007;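 active = inhibition above a set limit, the mean inhibition across all tested compounds plus 3 SD, cut at about 34% in these data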;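 also: 0% = IFN-gamma with DMSO and 100% = IFN-gamma with 300 µM nifuroxazide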
NF-kB expr up: activators of NF-kB expression in neurons, primary screen, cell-based, HTS; human neuronal cells, NF-kB reporter expression; active compounds read high; fold change at 12.5 µM; 190,000 tested, 1.6% active; in the data active = fold change above about 3.3
STAT3 act: IL-6 driven STAT3 reporter potentiators, primary screen, U3A cells, luciferase, luminescence, MLSCN library. IL-6 STAT3-luciferase reporter; 100% = signal with IL-6 EC80 alone. activation (% of control), % at 5.6 µM. 190,000 tested, 0.91% active;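 active = activation above the screen-wide mean of compound activation plus 3 SD, cut at about 130% in these data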;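 also: 0% = background luminescence of wells with medium and substrate only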
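Material: human STAT1-deficient U3A cells with stable STAT3-luciferase reporter / Probe or stimulus: IL-6 stimulus at 33 ng/mL final / Schedule: 1 h compound pre-exposure, 6 h IL-6 stimulation, 37 °C / Technique: luminescence / Read-out basis: percent of IL-6-only median luminescence / Control set: IL-6-only high control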
STAT1 activ conf: STAT1 signaling activators, confirmation, cell-based, HTS, luciferase reporter | activation (% of control), % at 5.7 µM | 1,200 tested, 97% active | shares compounds with STAT1 act | NIH 3T3 STAT1-luciferase reporter, IFN-gamma potentiation, luminescence; 100% = IFN-gamma EC80 alone, no compound | AID 1262, 2008;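 active = activation above a set limit carried over from the earlier primary STAT1 screen, cut at about 140% in these data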;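 also: simple ratio to median IFN-gamma plus DMSO wells so 0% means no light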
NFkB act: NF-kB reporter activators, TNF-alpha stimulated, counter-screen for STAT1 activator project, cell-based, HEK293T, luciferase luminescence. shares compounds with STAT1 act. 100% = TNF-alpha with vehicle only. activation (% of control), % at 5.7 µM. 1,200 tested, 43% active. AID 1306, 2008;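 active = activation above the mean of solvent-only control wells plus 3 SD, set per campaign, cut at about 130% in these data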;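 also: TNF-alpha given at a submaximal dose yielding about 80% of full reporter signal; values are well signal over median control so 100% means no change and 0% no light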
STAT3 act STAT1c: STAT3 reporter activation by STAT1 hits, confirmation, counter-screen for STAT1 activator project, U3A cells, luciferase, luminescence; IL-6; cells lack STAT1; 100 = IL-6 alone, no compound effect; activation (% of control), % at 5.7 µM; 1,200 tested, 46% active; shares compounds with STAT1 act;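 active = activation above the solvent-only control well mean plus 3 SD, set per plate batch, cut at about 110% in these data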;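 also: 0% = no luminescence and 100% = median IL-6 plus DMSO wells; higher means more STAT3 reporter activation so hits are non-selective activators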
* marks the source's active call; other numbers are inactive results; . = not tested or not shown. Most compounds without a hit are left out; they make up all but 5.1% or so of the library.

SMILES	STAT3 blocker	STAT1 act	APP 5'UTR act	STAT1 blocker	NF-kB expr up	STAT3 act	STAT1 activ conf	NFkB act	STAT3 act STAT1c
COCCNC(=O)C(c1cccs1)N(C(=O)Cn1nnc2ccccc21)c1ccccc1 (centres undefined)	2	105	23	-6	0.95	103	.	.	.
O=C1NC2(CCCCC2)Cc2ccccc21	5	97	-7	3	0.97	99	.	.	.
COc1ccc(C2C(C(=O)c3ccco3)=C(O)C(=O)N2c2nnc(C)s2)cc1 (centres undefined)	4	99	33	1	1.1	99	.	.	.
N#C/C(=N\Nc1ccc(Cl)cc1)C(=N)N1CCCCCC1	33	158*	236*	-63	1.3	75	305*	135*	116*
Cc1cs/c(=N/C(=S)Nc2ccccc2)n1C	10	178*	133	-87	4*	94	204*	133	107
CCOc1ccc2nc(NC(=O)Nc3ccccc3)sc2c1	16	155*	148*	-59	2.5	91	224*	139*	115*
CC(=O)Nc1ccc(-c2csc(Nc3ncccn3)n2)cc1	7	155*	141*	-61	1.4	99	168*	129	111*
CN1CCN(c2ccc(NC(=O)CSc3ccccc3)cc2F)CC1	-1	158*	175*	-63	1.1	106	183*	126	128*
O=C(Nc1ccc2sccc2c1)c1ccc(Cl)s1	-10	192*	206*	-97	7.7*	108	275*	138*	113*
Cc1ccc(/C=N/Nc2nc3ccccc3s2)o1	-2	154*	167*	-54	6.4*	100	264*	107	129*
O=C(CSc1ccccn1)Nc1ccc(Cl)cn1	10	112	-8	-14	2	95	.	.	.
CC1Cc2ccccc2N1C(=O)/C=C/c1cccc(F)c1 (centres undefined)	6	158*	189*	-62	6.3*	99	202*	141*	106
C/C(=N\O)c1sc(-c2ccccc2)nc1C	4	156*	177*	-63	6.4*	106	190*	118	121*
Nc1nc(Nc2ccccc2Br)nc(C(F)(F)F)n1	9	108	9	-8	1.4	93	.	.	.
COc1cccc(/C=N/N=C(\N)c2nonc2N)c1O	21	124	30	-28	1.9	85	.	.	.
Cc1nc(Nc2ccccc2)sc1-c1ccccc1	15	193*	187*	-104	8.8*	90	242*	130	107
O=C(CCCN1C(=O)C2CCCCN2C1=O)N1CCN(c2ccc([N+](=O)[O-])cc2)CC1 (centres undefined)	24	93	-6	7	0.8	84	.	.	.
CCc1nc(N2CCN(S(C)(=O)=O)CC2)c2c3c(sc2n1)CCCC3	12	95	-12	4	0.98	92	.	.	.
COc1ccc(C2C(C#N)=C(C)NC3=C2S(=O)(=O)c2ccccc23)cc1 (centres undefined)	8	104	-2	-7	0.78	96	.	.	.
COCCNC(=S)N1CCC(C(=O)c2ccc3c(c2)OCCO3)CC1	13	110	38	-13	1.3	96	.	.	.
Nc1nc(N2CCN(C(=O)c3ccco3)CC2)nc2ccc(Br)cc12	2	180*	219*	-88	1.4	100	195*	141*	118*
O=[N+]([O-])c1ccc2c(c1)nc1n2CCCCC1	16	126	14	-30	0.87	92	.	.	.
O=C(CSc1ccccc1C(=O)O)NCc1ccccc1	2	105	0	-5	0.93	106	.	.	.
Cc1ccc(C(=O)COC(=O)c2cc(=O)[nH]c3ccccc23)cc1C	4	163*	-21	-70	2.6	99	203*	136*	121*
CC1=CC(=C2C(=O)c3ccccc3C2=O)C=C(C)N1Cc1ccco1	14	165*	128	-71	4.6*	90	178*	134*	109
SMILES	STAT3 blocker	STAT1 act	APP 5'UTR act	STAT1 blocker	NF-kB expr up	STAT3 act	STAT1 activ conf	NFkB act	STAT3 act STAT1c
Brc1ccc(-c2cn3c(n2)SCC3)cc1	28	166*	157*	-69	5.2*	78	199*	137*	94
O=c1c(C=NCCN2CCNCC2)c(-c2ccccc2)[nH]n1-c1ccc([N+](=O)[O-])cc1	-12	168*	8	-75	1.8	111	145*	125	120*
O=C(CCCCCN1C(=O)c2ccccc2C1=O)Nc1ccc2c(c1)OCCO2	11	94	0	6	1.1	88	.	.	.
COc1ccc(Nc2nc(-c3ccc(OC)cc3)cs2)cc1	12	151*	137*	-55	.	94	182*	142*	99
C=CCNC(=O)CN(c1cc(Cl)ccc1OC)S(=O)(=O)c1ccc(C)c([N+](=O)[O-])c1	0	93	7	6	1.1	106	.	.	.
CC(C)(C)n1ncc2c(=O)n(Cc3cccc(Cl)c3)cnc21	-8	111	10	-14	1.1	109	.	.	.
O=C(/C(=C(\[O-])c1ccccc1)[n+]1ccc2ccccc2c1)c1ccc([N+](=O)[O-])cc1	-16	90	8	11	1.2	116	.	.	.
Cc1nn(-c2ccccc2)c(Cl)c1/C=N/Nc1nc2ccccc2[nH]1	22	216*	126	-130	2.2	83	291*	130	104
CC1=CN2C(=N)/C(=C/c3ccco3)C(=O)N=C2S1	-20	206*	136*	-118	7.7*	118	310*	167*	120*
COc1ccccc1-c1nc(-c2ccc(C)nc2OC)no1	10	157*	46	-62	2.5	94	165*	126	103
COCc1cc(=O)[nH]c(-c2ccccc2)n1	1	99	-29	1	1.1	102	.	.	.

Screening results (PubChem)
